Screening data (PubChem)
GalR3 antagonist = antagonists of human GalR3; O60755; HEK293 GalR3-CNG cAMP membrane potential fluorescence; galR3 body fused to GalR1 C-terminus; inhibition, % at 3 µM; hit rate 0.44% among 360,000;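 active = inhibition above the screen-wide average plus 3 SD, cut at about 13% in these data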;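 note: forskolin and galanin both at EC90 stimulate the cells; cAMP rise reported by CNG channel membrane potential dye signal; 0% = forskolin plus galanin with DMSO and 100% = forskolin alone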
Target sequence (O60755 1-299 limits assumed): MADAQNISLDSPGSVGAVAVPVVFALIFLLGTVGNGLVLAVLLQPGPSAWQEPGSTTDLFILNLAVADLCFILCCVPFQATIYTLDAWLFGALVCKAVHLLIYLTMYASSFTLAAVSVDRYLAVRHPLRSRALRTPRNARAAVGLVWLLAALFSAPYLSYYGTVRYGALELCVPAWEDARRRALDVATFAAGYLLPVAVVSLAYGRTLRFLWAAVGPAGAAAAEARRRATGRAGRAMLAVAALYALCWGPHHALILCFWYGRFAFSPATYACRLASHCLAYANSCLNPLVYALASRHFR
NR2E3 ag-1 = activates human photoreceptor nuclear receptor NR2E3; Q9Y5X4; GST-NR2E3/biotin-RetCOR TR-FRET, 1536-well; inhibition of corepressor binding, % at 4.78 µM; hit rate 0.12% among 320,000;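 active = percent inhibition above the cutoff of mean plus 3 SD of all tested compounds, set per screening campaign, cut at about 20% in these data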;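 note: 0% = DMSO wells and 100% = biotin wells as full block of FRET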
Target sequence (Q9Y5X4 whole entry, looked up): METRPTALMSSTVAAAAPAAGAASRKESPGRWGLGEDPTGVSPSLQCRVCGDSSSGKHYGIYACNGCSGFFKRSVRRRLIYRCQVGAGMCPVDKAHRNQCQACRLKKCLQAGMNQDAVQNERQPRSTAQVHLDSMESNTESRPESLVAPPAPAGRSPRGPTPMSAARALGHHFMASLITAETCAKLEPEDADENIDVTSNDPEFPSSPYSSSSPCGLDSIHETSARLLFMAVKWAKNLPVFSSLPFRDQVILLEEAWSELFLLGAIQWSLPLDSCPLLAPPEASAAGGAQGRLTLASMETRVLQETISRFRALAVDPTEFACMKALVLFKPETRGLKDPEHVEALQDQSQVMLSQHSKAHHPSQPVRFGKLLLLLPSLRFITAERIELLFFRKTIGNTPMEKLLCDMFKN
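Material: NR2E3–RetCOR corepressor complex / Incubation: Compound–protein incubation for 5 h at 4 °C / Dosing: compound at 4.8 µM, single dose / Detection: time-resolved FRET / Benchmarks: high control biotin, low control 0.6% DMSO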
V-ATPase pHluor = regulators of yeast V-ATPase proton transport; S. cerevisiae, pHLuorin cytosolic pH fluorescence; response, % at 10 µM; hit rate 0.37% among 350,000; in the data active = response mostly above about 7.3%, no sharp cut-off; inactive = mostly below about 5.4%; note: actives read high
NR2E3 ag-2 = agonists of human NR2E3 nuclear receptor; Q9Y5X4; CHO-S Gal4-NCOR/VP16-NR2E3 two-hybrid, luciferase; inhibition of corepressor binding, % at 3.98 µM; hit rate 0.35% among 360,000; AID 602229;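 active = inhibition above the mean of all tested compounds plus 3 SD, cut at about 70% in these data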;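 note: 0% = DMSO with NR2E3 transfected cells and 100% = cells lacking NR2E3 construct; higher means lower luciferase signal from less NR2E3 corepressor binding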
FXN GAA850 act = increases GAA850 frataxin promoter reporter activity. activation, % at 6 µM. HEK293 lucGAA850 FXN promoter luciferase reporter, 24 h; percent of 10 µM SAHA response. hit rate 0.56% among 360,000. AID 540364;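 active = activation above the average of all compounds screened plus 3 SD, cutoff fixed separately per campaign, cut at about 7.5% in these data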;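 note: 0% = DMSO wells and 100% = 10 µM SAHA wells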
Env fusion inh = HIV envelope-mediated fusion inhibition | HeLa-JRFL Env/CEM21 cell fusion, luciferase | hit rate 1.1% among 360,000 | inhibition, % at 12.3 µM;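 active = mean replicate inhibition score of at least 50 and every replicate individually at or above 50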;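 note: 0% = plate neutral controls and 100% = maraviroc near 300 nM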
The depositor's hits bear a star; · = not tested or not shown; [ ] = remark or other dose. This is a sample that favours compounds with a hit; in the whole collection about 2.2% have one here.

SMILES	GalR3 antagonist	NR2E3 ag-1	V-ATPase pHluor	NR2E3 ag-2	FXN GAA850 act	Env fusion inh
O=C(CNc1cccc(S(=O)(=O)N2CCCCC2)c1)Nc1cccc(F)c1	-4.7	0.2	4.0	-21.4	0.8	5.2
O=C(COC(=O)c1ccccc1)NC1CCCC1	-8.0	-2.6	263.2*	-11.4	0.6	-1.9
Fc1ccc(-c2nc(-c3cccs3)[nH]c2-c2ccc(F)cc2)cc1	-0.2	4.2	2.0	-4.1	-2.9	·
C[C@H]1CN([C@@H](C)CO)C(=O)CCCn2cc(nn2)CO[C@H]1CN(C)C(=O)Nc1ccccc1F	·	·	·	·	·	-8.0[16.7 µM]
Oc1ccc2c(c1)oc1cc(O)ccc12	-11.1	1.6	-1.8	-95.4	0.7	-114.2
Cc1ccc(-n2nc3c(c2NC(=O)c2ccco2)CS(=O)C3)cc1 (stereo not drawn)	-0.6	0.7	3.2	-5.1	-1.1	88.3*
COc1ccc(S(=O)(=O)Nc2ccc3c(c2)CC(=O)N([C@H](C)CO)C[C@@H](C)[C@@H](CN(C)Cc2ccc(Cl)c(Cl)c2)O3)cc1	·	·	·	·	·	-18.3[16.7 µM]
C[C@@H]1CN([C@H](C)CO)C(=O)c2cc(NC(=O)c3ccncc3)ccc2O[C@@H](C)CCCCO[C@@H]1CN(C)CC1CCCCC1	·	·	·	·	·	9.6[16.7 µM]
C[C@H]1CN([C@@H](C)CO)C(=O)Cc2cc(NC(=O)Nc3ccc(C(F)(F)F)cc3)ccc2O[C@@H]1CN(C)Cc1ccccc1	·	·	·	·	·	82.0*[16.7 µM]
CC(=O)Nc1ccc(S(=O)(=O)Nc2ccc3nc(C)sc3c2)cc1	-6.0	·	3.0	43.1	-1.8	42.9
O=C(/C=C/c1ccccc1)N/C(=C/c1ccccc1)C(=O)N1CCOCC1	2.3	-4.2	4.5	6.5	1.9	-23.0
COc1ccc(CCNC(=O)CSc2nc(N)c(C#N)c(-c3cccs3)c2C#N)cc1OC	-2.4	3.1	1.5	0.9	3.9	118.6*
O=C(NC(NC(=O)c1ccccc1)c1cccc([N+](=O)[O-])c1)c1ccccc1	0.2	-3.0	0.3	-8.9	-0.7	-33.9
C[C@@H]1CN([C@@H](C)CO)S(=O)(=O)c2ccc(-c3ccc(F)cc3)cc2O[C@H]1CN(C)C(=O)C1CCCCC1	·	·	·	·	·	67.3*[16.7 µM]
C[C@]12C(=O)N(c3cccc(Cl)c3)C(=O)N1[C@@H]1c3ccccc3OC[C@@H]1[C@H]2c1ccccc1	-5.7	·	-5.5	2.0	-1.4	55.6*
Cc1cc(C)c(C#N)c(SCc2ccccc2C)n1	0.5	-1.2	2.5	1.2	2.3	-14.4
CCC(=NOCc1ccccc1)C(=O)NNS(=O)(=O)c1ccc(C)cc1	-3.4	·	-3.9	26.8	-0.1	57.4*
COc1cc2nc(NC(=O)c3ccccc3)sc(=O)c2cc1OC	-6.2	·	-4.1	7.9	0.7	59.3*
C[C@H]1CN([C@@H](C)CO)C(=O)c2cc(NC(=O)Cc3ccccc3)ccc2O[C@@H]1CN(C)C(=O)Nc1ccccc1	·	·	·	·	·	-7.0[16.7 µM]
COc1ccc(NC(=O)Nc2cnccn2)c(OC)c1	0.5	-1.5	-0.3	-8.6	3.3	56.6*
Cc1ccc(/C=N/Nc2cccc(C(=O)O)c2)s1	-2.8	-5.6	4.8	-124.7	3.8	40.3
C[C@@H]1CCCCO[C@H](CN(C)C)[C@H](C)CN([C@H](C)CO)C(=O)c2cc(NS(=O)(=O)c3cn(C)cn3)ccc2O1	·	·	·	·	·	-7.7[16.7 µM]
Cn1c(-c2ccccc2)c[n+]2c1-c1ccccc1C2	-1.8	3.6	-1.7	-2.4	1.2	56.7*
Cc1ccc(S(=O)(=O)NCc2ccccc2)cc1C(=O)N1CCCCCCC1	-0.9	2.6	8.6	-2.4	3.1	65.8*
COc1ccc(Cl)c(Cn2c(NCc3ccco3)nc3c2c(=O)n(C)c(=O)n3C)c1	7.7	1.4	-1.6	72.1*	-1.2	·
SMILES	GalR3 antagonist	NR2E3 ag-1	V-ATPase pHluor	NR2E3 ag-2	FXN GAA850 act	Env fusion inh
O/N=C/c1cc(Br)ccc1OCc1ccc(F)cc1	-6.2	-4.1	-0.1	-59.8	5.9	·
COc1ccc(C(CC(=O)Nc2cc([N+](=O)[O-])ccc2OC)c2ccccc2)cc1 (stereo not drawn)	-7.6	1.2	1.1	-13.2	4.3	78.9*
CC(C)C(=O)Nc1ccc2c(c1)C(=O)N(C)[C@H]1CC[C@@H](CC(=O)NCc3cccc(F)c3)O[C@@H]1CO2	·	·	·	·	·	17.8[16.7 µM]
C=C[C@@H]1c2cc(C)ccc2N(S(=O)(=O)c2ccc(C)cc2)[C@H](c2ccccc2C(F)(F)F)C1(C#N)C#N	-5.8	1.7	3.4	32.8	-0.2	56.3*
CCCC#Cc1cnc2c(c1)C(=O)N([C@H](C)CO)C[C@@H](C)[C@H](CN(C)C(=O)c1ccc3c(c1)OCO3)O2	·	·	·	·	·	35.0[16.7 µM]
C[C@@H]1CN([C@H](C)CO)C(=O)c2cc(NS(C)(=O)=O)ccc2O[C@H]1CN(C)Cc1ccc2c(c1)OCO2	·	·	·	·	·	2.4[16.7 µM]
N#CC1=C(N)N2C(=C(C#N)C1c1ccc(Br)cc1)Nc1ccccc12 (stereo not drawn)	-2.4	8.0	·	·	·	55.7*
CCOc1nc(C)cc(C)c1S(=O)(=O)c1cccc(C)c1	·	1.6	·	·	·	·
Cc1cc(=O)[nH]c2c(C)cc(S(=O)(=O)NCc3ccccc3)cc12	1.4	4.9	6.5	-28.9	0.5	10.4
CCOC(=O)c1ccc(NC(=O)CCc2nc(-c3ccc(Cl)cc3)no2)cc1	-3.0	-2.0	0.7	-4.1	-1.4	58.8*
CC1CCN(S(=O)(=O)c2cc(C(=O)N3CCN(c4ccccc4)CC3)ccc2Br)CC1	-6.1	·	1.9	37.7	-5.0	72.1*
C[C@@H]1CN([C@H](C)CO)C(=O)c2cccc(NC(=O)c3ccc(-c4nccs4)cc3)c2O[C@H]1CN(C)S(=O)(=O)c1cn(C)cn1	·	·	·	·	·	-7.4[16.7 µM]
COc1cc(CN2CCCC(C(=O)c3ccc4c5c(cccc35)CC4)C2)cc(OC)c1O (stereo not drawn)	4.7	0.8	1.4	15.1	3.9	55.9*
O=C(Cc1ccncc1)NCC[C@@H]1CC[C@H](NC(=O)C2CCCCC2)[C@@H](CO)O1	·	·	·	·	·	-12.3[16.7 µM]
CCNC(=O)C[C@@H]1CC[C@@H]2[C@@H](COc3ccc(NC(=O)Cc4cccs4)cc3C(=O)N2C)O1	·	·	·	·	·	74.8*[16.7 µM]
CCCCNC(=O)C[C@H]1C[C@@]2(C(=O)OC)C(=C[C@H](C(C)(C)C)O[C@@H]2C)N(Cc2ccc3c(c2)OCO3)C1=O	-7.0	·	·	·	·	81.9*
O=C(COc1ccc(-c2nnco2)cc1)Nc1ccc(C(F)(F)F)cc1	-5.2	-3.0	-0.8	0.6	1.6	55.2*
